Experimental data published in ChEMBL document CHEMBL1629683, “HIV-1 protease codon 36 polymorphisms and differential development of resistance to nelfinavir, lopinavir, and atazanavir in different HIV-1 subtypes” (Antimicrob Agents Chemother, 2010).
Activity calls are given as the source filed them. The calls are words filed in the database; no cut-off is given here.

What was measured:
[1] = tested on: Human immunodeficiency virus 1; assay: Antiviral activity against HIV1 subtype B harboring protease D30N, M46I, A71T and V77I mutant gene and polymorphism at M36 position of protease infected in human cord blood mononuclear cells assessed as inhibition of viral replication […]; type: functional, organism-based; conditions: Human immunodeficiency virus 1, subtype B
Summary of the method: (§1)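 Cord blood mononuclear cells were PHA-stimulated for 72 h in RPMI 1640 with 10% FBS and IL-2. Cells were infected for 2 h with week-0 clonal virus or PI-selected virus (weeks 25 and 35 of selection). They were plated at 5 × 10⁵ cells/well with PI at 0.04 nM to 10 μM. Drug-containing medium was replenished on day 3, supernatant RT activity was read on day 7, and EC₅₀ was derived.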

[2] = tested on: Human immunodeficiency virus 1; assay: Antiviral activity against wild type HIV1 subtype B infected in human cord blood mononuclear cells assessed as inhibition of viral replication after 48 hrs by luciferase reporter gene assay; type: functional, organism-based; conditions: Human immunodeficiency virus 1, subtype B
[3] = tested on: Human immunodeficiency virus 1; assay: Antiviral activity against HIV1 subtype B harboring protease D30N, L33I, M46I, N88D mutant gene and polymorphism at I36 position infected in human cord blood mononuclear cells assessed as inhibition of viral replication […] by […]; type: functional, organism-based; conditions: Human immunodeficiency virus 1, subtype B; summary of the method: as §1
[4] = tested on: Human immunodeficiency virus 1; assay: Antiviral activity against wild type HIV1 subtype C infected in human cord blood mononuclear cells assessed as inhibition of viral replication after 48 hrs by luciferase reporter gene assay; type: functional, organism-based; conditions: Human immunodeficiency virus 1, subtype C
[5] = tested on: Human immunodeficiency virus 1; assay: Antiviral activity against HIV1 subtype C harboring protease L23I, M46I, L89T mutant gene and polymorphism at M36 position infected in human cord blood mononuclear cells assessed as inhibition of viral replication […]; type: functional, organism-based; conditions: Human immunodeficiency virus 1, subtype C; summary of the method: as §1
[6] = tested on: Human immunodeficiency virus 1; assay: Antiviral activity against HIV1 subtype C harboring protease D30N, E35G, I85V, L90M mutant gene and polymorphism at I36 position infected in human cord blood mononuclear cells assessed as inhibition of viral replication […]; type: functional, organism-based; conditions: Human immunodeficiency virus 1, subtype C; summary of the method: as §1
[7] = tested on: Human immunodeficiency virus 1; assay: Selectivity ratio of EC50 for HIV1 subtype B harboring protease polymorphism at M36 position infected in human cord blood mononuclear cells to EC50 for HIV1 subtype B harboring protease polymorphism at I36 position infected in human cord blood mononuclear cells; type: functional
[8] = tested on: Human immunodeficiency virus 1; assay: Antiviral activity against wild type HIV1 subtype CRF02_AG infected in human cord blood mononuclear cells assessed as inhibition of viral replication after 48 hrs by luciferase reporter gene assay; type: functional, organism-based; conditions: Human immunodeficiency virus 1, subtype CRF02_AG
[9] = tested on: Human immunodeficiency virus 1; assay: Antiviral activity against HIV1 subtype CRF02_AG harboring protease L33I, M46I, A71T mutant gene and polymorphism at M36 position infected in human cord blood mononuclear cells assessed as inhibition of viral replication […]; type: functional, organism-based; conditions: Human immunodeficiency virus 1, subtype CRF02_AG; summary of the method: as §1
[10] = tested on: Human immunodeficiency virus 1; assay: Antiviral activity against HIV1 subtype B harboring protease polymorphism at M36 position infected in human TZM-bl cells assessed as inhibition of viral replication after 48 hrs by luciferase reporter gene assay; type: functional, organism-based
Summary of the method: (§2)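 TZM-bl cells (10⁴/well) in DMEM with 10% FBS were infected with the week-0 or week-35 polymorphic variant. After 48 h, cells were PBS-rinsed and lysed, and luciferase activity was read as relative light units. Results are means of three independent experiments run in duplicate.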

[11] = tested on: Human immunodeficiency virus 1; assay: Antiviral activity against HIV1 subtype B harboring protease polymorphism at I36 position infected in human TZM-bl cells assessed as inhibition of viral replication after 48 hrs by luciferase reporter gene assay; type: functional, organism-based; summary of the method: as §2
[12] = tested on: Human immunodeficiency virus 1; assay: Antiviral activity against HIV1 subtype CRF02_AG harboring protease polymorphism at I36 position infected in human TZM-bl cells assessed as inhibition of viral replication after 48 hrs by luciferase reporter gene assay; type: functional, organism-based; summary of the method: as §2
[13] = tested on: Human immunodeficiency virus 1; assay: Selectivity ratio of EC50 for HIV1 subtype C harboring protease polymorphism at I36 position to EC50 for wild type HIV1 subtype C; type: functional
[14] = tested on: Human immunodeficiency virus 1; assay: Selectivity ratio of EC50 for HIV1 subtype B harboring protease D30N, M46I, A71T and V77I mutant gene and polymorphism at M36 position to EC50 for wild type HIV1 subtype B; type: functional
[15] = tested on: Human immunodeficiency virus 1; assay: Selectivity ratio of EC50 for HIV1 subtype CRF02_AG harboring protease L33I, M46I, A71T mutant gene and polymorphism at M36 position to EC50 for wild type HIV1 subtype CRF02_AG; type: functional
[16] = tested on: Human immunodeficiency virus 1; assay: Selectivity ratio of EC50 for HIV1 subtype CRF02_AG harboring protease polymorphism at I36 position and M46 mutant gene to EC50 for wild type HIV1 subtype CRF02_AG; type: functional
[17] = tested on: Human immunodeficiency virus 1; assay: Selectivity ratio of EC50 for HIV1 subtype C harboring protease L23I, M46I, L89T and polymorphism at M36 position to EC50 for wild type HIV1 subtype C M36
[18] = tested on: Human immunodeficiency virus 1; assay: Antiviral activity against HIV1 subtype CRF02_AG harboring protease polymorphism at I36 position and M46 mutant gene infected in human cord blood mononuclear cells assessed as inhibition of viral replication on day 7 by RT activity assay; conditions: Human immunodeficiency virus 1, subtype CRF02_AG, 7 days
[19] = tested on: Human immunodeficiency virus 1; assay: Antiviral activity against HIV1 subtype B harboring protease polymorphism at M36 position M46I, I50L, N88S mutant gene infected in human cord blood mononuclear cells assessed as inhibition of viral replication […]; type: functional, organism-based; conditions: Human immunodeficiency virus 1, subtype B; summary of the method: as §1
[20] = tested on: Human immunodeficiency virus 1; assay: Antiviral activity against HIV1 subtype C harboring protease L23I, M46I/M, L89T mutant gene and polymorphism at M36 position infected in human cord blood mononuclear cells assessed as inhibition of viral replication […]; type: functional, organism-based; conditions: Human immunodeficiency virus 1, subtype C; summary of the method: as §1
[21] = tested on: Human immunodeficiency virus 1; assay: Antiviral activity against HIV1 subtype C harboring protease E35G mutant gene and polymorphism at I36 position infected in human cord blood mononuclear cells assessed as inhibition of viral replication […]; type: functional, organism-based; conditions: Human immunodeficiency virus 1, subtype C; summary of the method: as §1
[22] = tested on: Human immunodeficiency virus 1; assay: Antiviral activity against HIV1 subtype CRF02_AG harboring protease polymorphism at M36 position and I50FILV, A71V mutant gene infected in human cord blood mononuclear cells assessed as inhibition of viral replication […]; type: functional, organism-based; conditions: Human immunodeficiency virus 1, subtype CRF02_AG; summary of the method: as §1
[23] = tested on: Human immunodeficiency virus 1; assay: Antiviral activity against HIV1 subtype B harboring protease polymorphism at I36 position and M46I, I50L, N88S mutant gene infected in human cord blood mononuclear cells assessed as inhibition of viral replication […]; type: functional, organism-based; conditions: Human immunodeficiency virus 1, subtype B; summary of the method: as §1
[24] = tested on: Human immunodeficiency virus 1; assay: Antiviral activity against HIV1 subtype CRF02_AG harboring protease polymorphism at I36 position and I50FILV, A71V mutant gene infected in human cord blood mononuclear cells assessed as inhibition of viral replication […]; type: functional, organism-based; conditions: Human immunodeficiency virus 1, subtype CRF02_AG; summary of the method: as §1
[25] = tested on: Human immunodeficiency virus 1; assay: Antiviral activity against HIV1 subtype B harboring protease polymorphism at M36 position and L10F, V82A mutant gene infected in human cord blood mononuclear cells assessed as inhibition of viral replication after 48 hrs by luciferase reporter gene assay; type: functional, organism-based; conditions: Human immunodeficiency virus 1, subtype B
[26] = tested on: Human immunodeficiency virus 1; assay: Antiviral activity against HIV1 subtype C harboring protease L10R, M46I, I54V, V82S mutant gene and polymorphism at M36 position infected in human cord blood mononuclear cells assessed as inhibition of viral replication […]; type: functional, organism-based; conditions: Human immunodeficiency virus 1, subtype C; summary of the method: as §1
[27] = tested on: Human immunodeficiency virus 1; assay: Antiviral activity against HIV1 subtype C harboring protease L32I, M46I/M, L76V mutant gene and polymorphism at I36 position infected in human cord blood mononuclear cells assessed as inhibition of viral replication after 48 hrs by luciferase reporter gene assay; type: functional, organism-based; conditions: Human immunodeficiency virus 1, subtype C
[28] = tested on: Human immunodeficiency virus 1; assay: Antiviral activity against HIV1 subtype CRF02_AG harboring protease L76V, M46I, I84V mutant gene and polymorphism at M36 position infected in human cord blood mononuclear cells assessed as inhibition of viral replication […]; type: functional, organism-based; conditions: Human immunodeficiency virus 1, subtype CRF02_AG; summary of the method: as §1
[29] = tested on: Human immunodeficiency virus 1; assay: Selectivity ratio of EC50 for HIV1 subtype C harboring protease L10R, M46I, I54V, V82S mutant gene and polymorphism at M36 position to EC50 for wild type HIV1 subtype C; type: functional
[30] = tested on: Human immunodeficiency virus 1; assay: Selectivity ratio of EC50 for HIV1 subtype C harboring protease L32I, M46I/M, L76V mutant gene and polymorphism at I36 position to EC50 for wild type HIV1 subtype C; type: functional
[31] = tested on: Human immunodeficiency virus 1; assay: Selectivity ratio of EC50 for HIV1 subtype CRF02_AG harboring protease L76V, M46I, I84V mutant gene and polymorphism at M36 position to EC50 for wild type HIV1 subtype CRF02_AG; type: functional
[32] = tested on: Human immunodeficiency virus 1; assay: Selectivity ratio of EC50 for HIV1 subtype CRF02_AG harboring protease M46, I47A, I84V mutant gene and polymorphism at I36 position to EC50 for wild type HIV1 subtype CRF02_AG; type: functional
[33] = tested on: Human immunodeficiency virus 1; assay: Antiviral activity against HIV1 subtype CRF02_AG harboring protease M46, I47A, I84V mutant gene and polymorphism at I36 position infected in human cord blood mononuclear cells assessed as inhibition of viral replication on day 7 by RT activity assay; conditions: Human immunodeficiency virus 1, subtype CRF02_AG, 7 days

`Cc1c(O)cccc1C(=O)N[C@@H](CSc1ccccc1)[C@H](O)CN1C[C@H]2CCCC[C@H]2C[C@H]1C(=O)NC(C)(C)C` [NELFINAVIR] gave an EC50 [1] of 1140 nM, an EC50 [2] of 9.8 nM and an EC50 [3] of 1460 nM. For the same compound, the EC50 [4] was 1.67 nM, the EC50 [5] was 272 nM and the EC50 [6] was 3470 nM. The “Ratio EC50” value [7] was 2, the EC50 [8] was 5.7 nM and the EC50 [9] was 202 nM. For the same compound, the Activity [10] was “Active”, the Activity [11] was “Active” and the Activity [12] was “Active”. The “Ratio EC50” value [13] was 1158, the “Ratio EC50” value [14] was 70 and the “Ratio EC50” value [15] was 35. The “Ratio EC50” value [16] was 6, the “Ratio EC50” value [17] was 163 and the EC50 [18] was 55 nM.
Compound `COC(=O)N[C@H](C(=O)N[C@@H](Cc1ccccc1)[C@@H](O)CN(Cc1ccc(-c2ccccn2)cc1)NC(=O)[C@@H](NC(=O)OC)C(C)(C)C)C(C)(C)C` [ATAZANAVIR] has an EC50 [19] of 183 nM, an EC50 [20] of 88 nM and an EC50 [21] of 3.7 nM. It also gave an EC50 [22] of 9.3 nM, an EC50 [23] of 7.1 nM and an EC50 [24] of 18.6 nM.
`Cc1cccc(C)c1OCC(=O)N[C@@H](Cc1ccccc1)[C@@H](O)C[C@H](Cc1ccccc1)NC(=O)[C@H](C(C)C)N1CCCNC1=O` [LOPINAVIR] gave an EC50 [25] of 196 nM, an EC50 [26] of 418 nM and an EC50 [27] of 157 nM. The EC50 [28] was 134 nM, the “Ratio EC50” value [29] was 190 and the “Ratio EC50” value [30] was 46. For the same compound, the “Ratio EC50” value [31] was 22, the “Ratio EC50” value [32] was 101 and the EC50 [33] was 1470 nM.
